This note sets out measurements from ChEMBL document CHEMBL2331117 (J Med Chem, 2013).

What is called inhibition in vivo is the relative decrease from the control value, in per cent. For orientation: pIC50 means the negative decadic logarithm of the IC50, by convention in mol/L. Read a low pIC50 as a high IC50. Usually AUC(0-inf) stands for total exposure, with the tail of the curve extrapolated.

The nature of data set [1]: Plasma concentration in athymic mouse plasma xenografted with human MCF7 cells at 100 mg/kg, po after 1 hr. In kind it is ADME, organism-based. Further details: dose 100 mg/kg, route oral. The method, boiled down: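 MCF-7 cells (5 × 10^6, in 50% cold HBSS/50% growth-factor-reduced matrigel) were implanted subcutaneously in the hindflank of 5–8 week old female nude mice. At 40–150 mg tumour size, mice received a single oral dose of 100 mg/kg, and plasma was sampled at the listed times after dosing.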
On the technique in general: In xenograft studies the graft and the host belong to different species.

The subject of data set [2] is Mus musculus. The data set is described as follows: In vivo inhibition of mTORC1-mediated phosphorylation of 4EBP1 at ([…]) in human MCF7 cells xenografted into athymic nude mouse at 100 mg/kg, po after 32 hrs by Western blotting analysis relative to control. Format: functional. The settings on record: MCF7, 32 h.
Data set [3] deals with Mus musculus. The data set is described as follows: In vivo inhibition of mTORC1-mediated phosphorylation of 4EBP1 at ([…]) in human MCF7 cells xenografted into athymic nude mouse at 100 mg/kg, po after 8 hrs by Western blotting analysis relative to control. Format: functional. The settings on record: MCF7, 8 h. The method, boiled down:
(§1)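 MCF-7 cells (DMEM, 10% FBS) were implanted subcutaneously at 5 × 10^6 cells in 50% cold HBSS/50% growth-factor-reduced matrigel into the hindflank of 5−8 week old female nude mice. At tumor size 40−150 mg, mice received a single oral dose of 100 mg/kg. Tumor lysates were pooled per group. Phospho-AKT (S473, T308), p70S6K (T389), S6 (S240/244) and 4E-BP1 (T37/46) were measured by Western blot normalized to α-tubulin.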

The test system of data set [4] is Mus musculus. In words: In vivo inhibition of mTORC2-mediated phosphorylation of AKT at […] in human MCF7 cells xenografted into athymic nude mouse at 100 mg/kg, po after 4 hrs by Western blotting analysis relative to control. Particulars: MCF7, 4 h. In kind it is functional. The method, boiled down: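 Human MCF-7 cells were implanted subcutaneously into the hindflank of female nude mice aged 5−8 weeks, at 5 × 10^6 cells in 50% cold HBSS/50% growth-factor-reduced matrigel. At a tumor size of 40−150 mg, mice got one oral dose. Tumor lysates were pooled per group. Phospho-AKT (T308) was read by Western blot and normalized to α-tubulin.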

The subject of data set [5] is Mus musculus. In words: In vivo inhibition of mTORC2-mediated phosphorylation of AKT at serine 473 in human MCF7 cells xenografted into athymic nude mouse at 100 mg/kg, po after 32 hrs by Western blotting analysis relative to control. Format: functional. The settings on record: MCF7, 32 h. The method, boiled down:
as §1

The nature of data set [6]: Drug uptake in tumor of athymic mouse xenografted with human PC3 cells at 100 mg/kg, po after 4 hrs. In kind it is ADME, organism-based, Neoplasm, PC-3. The settings on record: read-out: Drug uptake. Also on record: dose 100 mg/kg, route oral. The method, boiled down:
(§2)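 PC-3 cells (3 × 10⁶, passages 10–14, in ice-cold HBSS) were implanted sc in 5–8 week old male nude mice. Tumors of 200–500 mg received a single oral 100 mg/kg dose. Plasma and tumor were collected at 1, 4, 8, 16, 24 and 32 h and homogenized in buffer. Lysates were pooled per group (n = 5), and phospho-proteins were measured by Western blot normalized to α-tubulin.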

Data set [7] in a line: Drug uptake in tumor of athymic mouse xenografted with human PC3 cells at 100 mg/kg, po after 1 hr. The settings on record: read-out: Drug uptake. Further details: dose 100 mg/kg, route oral. In kind it is ADME, organism-based, Neoplasm, PC-3. The method, boiled down:
as §2

The nature of data set [8]: Plasma concentration in athymic mouse plasma xenografted with human PC3 cells at 100 mg/kg, po after 1 hr. Format: ADME, organism-based, PC-3. Further details: dose 100 mg/kg, route oral.
The target in data set [9] is Vascular endothelial growth factor receptor 2 (Homo sapiens, UniProt P35968). In words: Inhibition of KDR (unknown origin).
Data set [10] has as its target ALK tyrosine kinase receptor (Homo sapiens, UniProt Q9UM73). The data set is described as follows: Inhibition of ALK (unknown origin).
A short description of data set [11]: AUC (0 to infinity) in CD rat at 3 mg/kg, iv. Particulars: plasma. Further details: time infinity, dose 3 mg/kg, route intravenous. Format: ADME, organism-based. The method, boiled down:
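Single-dose PK: female athymic nude mice (10 mg/kg), female CD rats and male beagle dogs (3 mg/kg), male cynomolgus monkeys (3 mg/kg), given iv and by oral gavage. Solution in EPW (5% ethanol/45% PEG400/water), with 1:2 HCl (m/m) for mouse, rat and dog and 1:1.5 HCl (m/m) for monkey. Plasma levels followed over 24 h.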

The next data set concerns Plasma. The data set is described as follows: Plasma concentration in athymic mouse plasma xenografted with human PC3 cells at 100 mg/kg, po after 32 hrs. Particulars: in vivo, BLD = below limit of detection. Format: ADME, organism-based, PC-3. Also on record: dose 100 mg/kg, route oral.
Data set [12] can be described thus: Drug uptake in tumor of athymic mouse xenografted with human MCF7 cells at 100 mg/kg, po after 32 hrs. Format: ADME, organism-based, Neoplasm. Further details: dose 100 mg/kg, route oral. Particulars: read-out: Drug uptake.
Another data set deals with Cytochrome P450 2D6 (Homo sapiens, UniProt P10635). The data set is described as follows: Inhibition of CYP2D6 (unknown origin). In kind it is ADME.
Data set [13] addresses Hepatocyte growth factor receptor (Homo sapiens, UniProt P08581). In words: Inhibition of MET (unknown origin).
Data set [14] has as its target Dual specificity mitogen-activated protein kinase kinase 1 (Homo sapiens, UniProt Q02750). The data set is described as follows: Inhibition of MEK1 (unknown origin).
The subject of data set [15] is Mus musculus. In words: In vivo inhibition of mTORC1-mediated phosphorylation of 4EBP1 at ([…]) in human PC3 cells xenografted into athymic nude mouse at 100 mg/kg, po after 8 hrs by Western blotting analysis relative to control. In kind it is functional. Particulars: PC-3, 8 h. The method, boiled down: (§3)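 PC-3 cells grown in DMEM with 20% FBS were implanted subcutaneously at 3 × 10^6 cells in ice-cold HBSS into the hindflank of 5−8 week old male nude mice. At tumor size 200−500 mg, mice received a single oral dose of 100 mg/kg. Plasma and tumors were collected at 1, 4, 8, 16, 24 and 32 h. Tumor lysates from each group (n = 5) were pooled. Phospho-proteins were quantified by Western blot and normalized to α-tubulin.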

The test system of data set [16] is Mus musculus. The data set is described as follows: In vivo inhibition of mTORC1-mediated phosphorylation of 4EBP1 at ([…]) in human PC3 cells xenografted into athymic nude mouse at 100 mg/kg, po after 4 hrs by Western blotting analysis relative to control. Format: functional. The settings on record: PC-3, 4 h. The method, boiled down: as §3
The subject of data set [17] is Mus musculus. In words: In vivo inhibition of mTORC1-mediated phosphorylation of pS6 at (serine 240/244) in human PC3 cells xenografted into athymic nude mouse at 100 mg/kg, po after 1 hr by Western blotting analysis relative to control. Format: functional. The settings on record: PC-3, 1 h. The method, boiled down: as §3
In data set [18] the test system is Mus musculus. In words: In vivo inhibition of mTORC1-mediated phosphorylation of p70S6K at […] in human PC3 cells xenografted into athymic nude mouse at 100 mg/kg, po after 32 hrs by Western blotting analysis relative to control. Format: functional. Particulars: PC-3, 32 h. The method, boiled down:
as §3

Data set [19] relates to Mus musculus. The data set is described as follows: In vivo inhibition of mTORC2-mediated phosphorylation of AKT at […] in human PC3 cells xenografted into athymic nude mouse at 100 mg/kg, po after 32 hrs by Western blotting analysis relative to control. Format: functional. Particulars: PC-3, 32 h. The method, boiled down: (§4)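 Human PC-3 cells were implanted subcutaneously into the hindflank of male nude mice aged 5−8 weeks, at 3 × 10^6 cells (passages 10−14, >95% viability) in ice-cold HBSS. At a tumor size of 200−500 mg, mice got one oral 100 mg/kg dose. Tumors were taken at 1, 4, 8, 16, 24 and 32 h. Lysates (n = 5 per group) were pooled, and phospho-AKT (T308) was read by Western blot, normalized to α-tubulin.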

The subject of data set [20] is Mus musculus. In words: In vivo inhibition of mTORC2-mediated phosphorylation of AKT at […] in human PC3 cells xenografted into athymic nude mouse at 100 mg/kg, po after 24 hrs by Western blotting analysis relative to control. Format: functional. Particulars: PC-3, 24 h. The method, boiled down: as §4

Each structure is given as a SMILES string. pIC50: −log10 of the molar value. Some results are limits rather than exact numbers.

Vascular endothelial growth factor receptor 2, sequence (P35968 whole entry): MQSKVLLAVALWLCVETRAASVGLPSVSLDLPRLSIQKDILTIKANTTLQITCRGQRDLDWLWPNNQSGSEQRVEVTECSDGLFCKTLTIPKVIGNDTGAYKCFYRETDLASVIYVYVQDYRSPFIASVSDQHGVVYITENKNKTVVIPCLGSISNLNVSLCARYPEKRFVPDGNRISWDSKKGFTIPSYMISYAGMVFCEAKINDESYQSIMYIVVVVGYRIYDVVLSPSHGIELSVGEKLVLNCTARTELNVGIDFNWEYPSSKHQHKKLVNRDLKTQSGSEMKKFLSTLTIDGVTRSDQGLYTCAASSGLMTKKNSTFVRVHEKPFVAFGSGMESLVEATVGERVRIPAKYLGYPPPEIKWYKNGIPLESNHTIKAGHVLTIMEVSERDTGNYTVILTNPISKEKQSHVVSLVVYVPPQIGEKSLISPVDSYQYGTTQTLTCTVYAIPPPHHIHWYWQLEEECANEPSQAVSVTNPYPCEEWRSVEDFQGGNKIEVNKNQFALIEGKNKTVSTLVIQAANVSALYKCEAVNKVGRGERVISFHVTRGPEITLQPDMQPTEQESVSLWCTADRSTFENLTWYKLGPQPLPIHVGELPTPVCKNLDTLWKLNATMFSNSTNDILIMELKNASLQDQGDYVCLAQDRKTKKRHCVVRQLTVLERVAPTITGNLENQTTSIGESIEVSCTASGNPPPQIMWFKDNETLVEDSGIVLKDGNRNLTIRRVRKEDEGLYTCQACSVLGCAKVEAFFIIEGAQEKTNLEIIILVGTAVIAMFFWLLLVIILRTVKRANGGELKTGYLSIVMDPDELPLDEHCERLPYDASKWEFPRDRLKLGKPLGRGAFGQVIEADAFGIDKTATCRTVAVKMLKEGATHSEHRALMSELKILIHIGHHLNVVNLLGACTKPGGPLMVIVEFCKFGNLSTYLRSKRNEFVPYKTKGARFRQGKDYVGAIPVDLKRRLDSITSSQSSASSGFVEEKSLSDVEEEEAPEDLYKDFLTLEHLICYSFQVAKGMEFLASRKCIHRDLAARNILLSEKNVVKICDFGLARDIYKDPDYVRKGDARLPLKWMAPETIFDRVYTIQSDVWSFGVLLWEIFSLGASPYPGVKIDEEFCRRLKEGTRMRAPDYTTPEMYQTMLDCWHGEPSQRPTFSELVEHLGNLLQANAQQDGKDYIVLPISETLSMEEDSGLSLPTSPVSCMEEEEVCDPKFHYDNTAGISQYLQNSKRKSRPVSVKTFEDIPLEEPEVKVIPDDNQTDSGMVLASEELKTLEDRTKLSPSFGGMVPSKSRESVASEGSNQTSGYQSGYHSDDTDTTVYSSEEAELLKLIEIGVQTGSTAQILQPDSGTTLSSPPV
Cytochrome P450 2D6, sequence (P10635 whole entry): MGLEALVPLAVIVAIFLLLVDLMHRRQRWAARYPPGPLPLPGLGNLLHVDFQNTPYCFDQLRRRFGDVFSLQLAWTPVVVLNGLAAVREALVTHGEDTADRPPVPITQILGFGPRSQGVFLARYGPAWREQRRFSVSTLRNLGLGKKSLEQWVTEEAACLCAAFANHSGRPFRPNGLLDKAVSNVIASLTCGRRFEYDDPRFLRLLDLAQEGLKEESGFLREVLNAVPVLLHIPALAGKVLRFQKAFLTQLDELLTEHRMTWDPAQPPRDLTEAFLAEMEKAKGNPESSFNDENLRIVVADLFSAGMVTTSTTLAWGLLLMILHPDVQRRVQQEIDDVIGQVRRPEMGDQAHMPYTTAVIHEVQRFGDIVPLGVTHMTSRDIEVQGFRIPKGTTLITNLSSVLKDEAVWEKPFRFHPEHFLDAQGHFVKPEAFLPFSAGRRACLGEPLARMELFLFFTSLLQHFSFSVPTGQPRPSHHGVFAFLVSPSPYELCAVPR
Hepatocyte growth factor receptor, sequence (P08581 whole entry): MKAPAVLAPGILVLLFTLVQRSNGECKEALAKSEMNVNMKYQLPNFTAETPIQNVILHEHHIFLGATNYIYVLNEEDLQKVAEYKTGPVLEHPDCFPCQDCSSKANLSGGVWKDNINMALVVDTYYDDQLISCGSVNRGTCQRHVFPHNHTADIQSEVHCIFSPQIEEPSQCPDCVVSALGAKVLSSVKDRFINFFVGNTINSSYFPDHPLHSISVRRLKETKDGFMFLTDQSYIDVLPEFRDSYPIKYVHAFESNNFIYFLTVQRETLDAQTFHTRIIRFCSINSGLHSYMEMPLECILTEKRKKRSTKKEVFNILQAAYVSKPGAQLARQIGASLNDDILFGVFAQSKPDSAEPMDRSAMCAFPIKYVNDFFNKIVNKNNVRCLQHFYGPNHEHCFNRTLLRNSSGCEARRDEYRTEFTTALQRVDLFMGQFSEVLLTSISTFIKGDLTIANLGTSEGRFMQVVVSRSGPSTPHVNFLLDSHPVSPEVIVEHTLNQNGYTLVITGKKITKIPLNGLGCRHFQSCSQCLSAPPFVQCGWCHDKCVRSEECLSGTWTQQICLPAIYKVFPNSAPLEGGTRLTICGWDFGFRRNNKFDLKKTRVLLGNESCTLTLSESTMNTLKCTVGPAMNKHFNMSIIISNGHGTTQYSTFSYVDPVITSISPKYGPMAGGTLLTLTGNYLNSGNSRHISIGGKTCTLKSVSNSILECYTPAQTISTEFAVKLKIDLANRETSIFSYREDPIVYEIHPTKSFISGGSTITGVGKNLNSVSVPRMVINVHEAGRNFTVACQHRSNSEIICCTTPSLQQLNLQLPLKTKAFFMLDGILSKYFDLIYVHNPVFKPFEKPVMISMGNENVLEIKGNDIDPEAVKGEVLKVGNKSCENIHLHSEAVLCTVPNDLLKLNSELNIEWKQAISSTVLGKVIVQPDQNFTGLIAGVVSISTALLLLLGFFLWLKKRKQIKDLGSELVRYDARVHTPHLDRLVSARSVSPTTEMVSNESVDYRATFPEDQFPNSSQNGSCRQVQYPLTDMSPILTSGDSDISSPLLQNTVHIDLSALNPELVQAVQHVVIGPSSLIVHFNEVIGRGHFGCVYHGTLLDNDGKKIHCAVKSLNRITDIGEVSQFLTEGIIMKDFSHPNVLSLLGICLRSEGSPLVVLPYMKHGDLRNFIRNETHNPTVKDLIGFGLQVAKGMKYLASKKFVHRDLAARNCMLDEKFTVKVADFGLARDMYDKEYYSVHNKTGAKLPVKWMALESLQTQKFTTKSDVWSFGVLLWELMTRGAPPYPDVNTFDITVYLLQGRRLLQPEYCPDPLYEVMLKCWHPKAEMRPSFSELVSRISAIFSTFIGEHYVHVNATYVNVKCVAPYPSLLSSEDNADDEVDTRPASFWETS
ALK tyrosine kinase receptor, sequence (Q9UM73 whole entry): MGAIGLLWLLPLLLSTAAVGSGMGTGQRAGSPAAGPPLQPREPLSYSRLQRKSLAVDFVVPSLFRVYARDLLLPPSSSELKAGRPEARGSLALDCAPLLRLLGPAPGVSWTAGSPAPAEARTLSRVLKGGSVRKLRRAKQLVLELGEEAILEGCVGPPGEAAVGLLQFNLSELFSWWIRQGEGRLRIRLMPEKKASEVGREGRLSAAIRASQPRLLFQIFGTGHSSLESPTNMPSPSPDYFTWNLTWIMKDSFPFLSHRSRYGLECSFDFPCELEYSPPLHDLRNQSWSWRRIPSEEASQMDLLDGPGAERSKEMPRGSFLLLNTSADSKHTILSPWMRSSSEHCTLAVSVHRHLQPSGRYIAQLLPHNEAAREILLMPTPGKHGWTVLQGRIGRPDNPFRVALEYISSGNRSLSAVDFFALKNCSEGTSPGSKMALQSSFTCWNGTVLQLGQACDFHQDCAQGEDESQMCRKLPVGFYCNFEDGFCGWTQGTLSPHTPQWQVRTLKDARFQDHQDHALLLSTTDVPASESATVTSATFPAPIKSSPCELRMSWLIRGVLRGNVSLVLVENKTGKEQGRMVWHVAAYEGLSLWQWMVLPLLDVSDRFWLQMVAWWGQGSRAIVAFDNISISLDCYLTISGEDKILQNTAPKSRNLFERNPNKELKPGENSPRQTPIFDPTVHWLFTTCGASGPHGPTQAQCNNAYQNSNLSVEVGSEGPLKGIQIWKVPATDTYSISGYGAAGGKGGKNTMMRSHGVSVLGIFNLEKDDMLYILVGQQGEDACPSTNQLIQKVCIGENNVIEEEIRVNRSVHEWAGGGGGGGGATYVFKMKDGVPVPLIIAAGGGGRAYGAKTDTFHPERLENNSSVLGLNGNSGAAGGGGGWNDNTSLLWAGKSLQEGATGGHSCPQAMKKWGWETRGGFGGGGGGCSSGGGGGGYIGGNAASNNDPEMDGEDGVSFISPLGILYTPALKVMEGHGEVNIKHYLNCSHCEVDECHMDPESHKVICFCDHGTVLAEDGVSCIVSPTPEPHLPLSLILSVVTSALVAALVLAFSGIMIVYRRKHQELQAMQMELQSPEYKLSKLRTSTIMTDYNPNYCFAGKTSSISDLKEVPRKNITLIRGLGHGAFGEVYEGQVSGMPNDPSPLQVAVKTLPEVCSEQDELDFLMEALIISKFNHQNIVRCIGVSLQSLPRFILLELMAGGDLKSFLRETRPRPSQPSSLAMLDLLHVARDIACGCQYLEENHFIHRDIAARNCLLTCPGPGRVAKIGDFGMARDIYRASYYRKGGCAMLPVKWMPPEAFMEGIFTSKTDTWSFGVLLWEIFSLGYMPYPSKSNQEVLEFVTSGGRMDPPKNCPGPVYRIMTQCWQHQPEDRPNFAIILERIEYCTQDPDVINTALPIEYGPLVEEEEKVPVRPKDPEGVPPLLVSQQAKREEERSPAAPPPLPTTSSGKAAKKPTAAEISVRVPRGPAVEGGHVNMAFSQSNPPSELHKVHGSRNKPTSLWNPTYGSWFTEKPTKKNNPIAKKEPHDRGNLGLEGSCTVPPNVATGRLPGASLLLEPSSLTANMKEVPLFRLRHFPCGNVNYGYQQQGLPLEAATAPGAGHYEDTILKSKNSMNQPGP

Turning to `Cc1c(C(=O)N2CCOc3ccc(-c4ccc(N)nc4)cc3C2)ccc(S(C)(=O)=O)c1F`, the concentration at 1 h in data set [1] came to 34.4 µM; in [7] it was 28.8 µM; in [8], 32.6 µM. The inhibition in vivo at 100 mg/kg came to 3% in the data set with Mus musculus [2]; 88% in the data set on Mus musculus [3]; 13% with Mus musculus [4]; 11% with Mus musculus [5]; 92% in the data set on Mus musculus [15]; 84% with Mus musculus [16]. Besides, the inhibition in vivo at 100 mg/kg is 88% in the data set with Mus musculus [17], -12% in the data set on Mus musculus [18], -3% in the data set on Mus musculus [19] and 11% in the data set with Mus musculus [20]. Moreover, in data set [6], the concentration at 4 h was determined as 18.6 µM. Further, the pIC50 in data set [9], in data set [10], in data set [13] and in data set [14] was less than 5.46 throughout. In [11], this compound yielded an AUC(0-inf) of 3.72 µM·h. In addition, in the data set with Plasma, the Cp result was “BLD”. Besides, in data set [12], the concentration at 32 h is 0.1 µM. Also, at Cytochrome P450 2D6, the INH is greater than 20 µM.
